Screens deposited in PubChem by several laboratories.
ALR H2O2 inh = inhibitors of human sulfhydryl oxidase ALR. AID 485317. P55789. inhibition, % (no concentration beside the values). 290,000 tested, 3.8% active. purified ALR, DTT oxidation, H2O2 HRP-luminol luminescence;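 active = mean replicate inhibition above about 79%, with every replicate also reaching it, limit read from the data; inconclusive = only one of the two criteria met; inactive = mean below limit and not every replicate reaching it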
Target sequence (P55789 whole entry, looked up): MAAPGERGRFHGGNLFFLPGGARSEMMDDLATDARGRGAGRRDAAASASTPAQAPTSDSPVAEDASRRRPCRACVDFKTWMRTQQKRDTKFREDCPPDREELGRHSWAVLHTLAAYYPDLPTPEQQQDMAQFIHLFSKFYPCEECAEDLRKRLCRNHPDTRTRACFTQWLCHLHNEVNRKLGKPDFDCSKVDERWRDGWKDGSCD
N-glyco inh = blocks N-linked glycosylation in D54 reporter cells. D54 ERlucT glycosylation luciferase reporter, 24 h; percent of 100 nM tunicamycin response. reporter increase, % at 12.5 µM. 360,000 tested, 0.23% active;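 active = mean luciferase reporter signal, scaled so untreated is 0 and the glycosylation-blocking control 100, at or above a set limit in every replicate; inconclusive = mean reaches the limit but not every replicate does; inactive = mean below the limit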;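 note: luciferase carries N-glycosylation sites so blocking glycosylation raises the light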
T cell HTS = T cell immune modulation candidate. response (vesicle binding), % at 7 µM. 2C CD8+ T cell-vesicle binding, flow cytometry; hits give low values. 330,000 tested, 0.068% active. AID 2052;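 active = response, share of CD8 T cells binding vesicles, and their 90th percentile fluorescence all below set limits, cut at about 80% in these data, passing the limit was not always enough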;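 note: values below 100% mean blocked vesicle binding to the CD8+ T cells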
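Material: murine 2C transgenic CD8+ T lymphocytes / Also added: QL9-peptide-loaded Drosophila micro-vesicles bearing Ld, ICAM-1 and B7-1 / Schedule: binding step 1.5 h, 37 °C, antibody labelling 20 min, ice / Signal: flow cytometry, PE anti-B7-1 (FL2) versus Alexa647 anti-CD8 (FL8), PFA-fixed / Evaluation: percent CD8+ FL2 mean versus row control / Benchmarks: naked versus QL9-loaded vesicles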
Of the large screens only hits and unclear results are named; the others gave an inactive call. This is one part of a sample in which hits are shown more often than they occur.

Cc1nc2sc3c(c2c(=O)n1N)CCC3	none
CN(C)c1ccc(C=c2c3ccccc3n3c2c2ccccc2[n+]3C)cc1	none (no result: ALR H2O2 inh, T cell HTS)
CC(=O)c1cccc(NC(=O)CSc2nnc(C(C)N(C)C)n2Cc2ccccc2)c1 (stereo not given)	none (no result: ALR H2O2 inh)
Cn1cnc(S(=O)(=O)N2CCCCC2c2cc(C(=O)Nc3cccc4c3CCCC4)no2)c1 (stereo not given)	none (no result: ALR H2O2 inh, T cell HTS)
COc1cccc(N2CCN(Cc3ccsc3)CC2)c1	ALR H2O2 inh 89
CCn1c(=O)n(CC)c2cc(N3CCCC3)c(NC(=O)c3ccccc3OC)cc21	none
CCCCOc1ccc(/C(N)=N/O)cc1	ALR H2O2 inh 99
NC(=O)C1CCN(C(=S)c2ccc(-c3ccc(Br)cc3)o2)CC1	none
CCCn1c(NCc2cccc(OC)c2OC)nc2ccccc21	ALR H2O2 inh 98
c1ccc2c(SCc3cn4ccccc4n3)nncc2c1	ALR H2O2 inh 99
Cc1oc(-c2ccccc2F)nc1CN1CCC(C(=O)NC2CC2)CC1	none
COc1ccc(N2CCN(C(=O)CN3C(=O)NC(C)(C4CC4)C3=O)CC2)cc1 (stereo not given)	none (no result: ALR H2O2 inh)
CCC(=NCc1ccccc1)c1c(C(F)(F)F)[nH]n(-c2nc3ccccc3s2)c1=O	none
CCn1c(CSCc2ccc(Cl)cc2)n[nH]c1=S	none
Cc1ccccc1-c1nc(CS(=O)CC(=O)NC2CCCC2)c(C)o1 (stereo not given)	ALR H2O2 inh 99
Cc1c(NC(=S)N/N=C/c2ccc(N(C)C)cc2)c(=O)n(-c2ccccc2)n1C	ALR H2O2 inh 99.3
CCN(C(=O)CSc1nc2ccccc2c(=O)n1C(C)COC)C1CCS(=O)(=O)C1 (stereo not given)	none (no result: ALR H2O2 inh)
CC(CCNC(=O)c1ccccc1)(CCNC(=O)c1ccccc1)[N+](=O)[O-]	none (no result: ALR H2O2 inh, T cell HTS)
Cc1ccc(C(=O)Nc2ccccc2N2CCCCC2)cc1	none (no result: ALR H2O2 inh)
CCCCc1ccc(CC(=O)Nc2cc(S(=O)(=O)N3CCOCC3)ccc2O)cc1	none
O=C(CC1OC(=O)c2ccccc21)Nc1cc(Cl)ccc1N1CCCC1 (stereo not given)	ALR H2O2 inh 97
COc1ccc(-c2cn[nH]c2N)cc1	ALR H2O2 inh 91
COc1cc(OC)cc(C(=O)Nc2ccccc2C(=O)NC2CC2)c1	none
COc1cc([C@H]2c3c(cc(OC)c(O)c3OC)C[C@@H](CO)[C@@H]2CO[C@@H]2O[C@H](CO)[C@@H](O)[C@H](O)[C@H]2O)cc(OC)c1O	none (no result: ALR H2O2 inh)
COc1ccc(-c2cn(Cc3ccc(C)cc3)nn2)cc1	none
O=c1c2c(-c3cccc([N+](=O)[O-])c3)ccnc2[nH]n1-c1ccccc1	none
CC(CCc1ccccc1)NC(=O)CN1CCN(c2ccccc2)CC1 (stereo not given)	ALR H2O2 inh 99
N=C(N)SCc1cn2ccccc2n1	ALR H2O2 inh 98
COc1cccc(C(=O)Nc2ccc(NC(=O)C3C4C=CC(C4)C3C(=O)O)cc2)c1 (stereo not given)	none
Nc1ccc(NC(=O)NC2CCCCC2)cc1	ALR H2O2 inh 99
CC1CN(C2CCCCC2)C(=O)NC1=O (stereo not given)	none (no result: ALR H2O2 inh, T cell HTS)
Cc1cccc(C(=O)C2CCN(S(=O)(=O)c3cccc(C(=O)O)c3)CC2)c1	none (no result: ALR H2O2 inh, T cell HTS)
CCOC(=O)/C(=N/Nc1ccccc1)N1CCCc2ccccc21	ALR H2O2 inh 93.5
O=C(O)CN1C(=O)/C(=C\c2ccccc2OCc2ccc(F)cc2)SC1=S	none
CCOc1ccccc1/C=C/c1onc(C)c1S(=O)(=O)N1CCC(C(=O)N2CCCCCC2)CC1	none
COc1cccc(CNC(=O)CN2C(=O)CSc3ccc(S(=O)(=O)N4CCCCC4)cc32)c1	none
O=C1ON=C(c2ccccc2)/C1=C/c1ccc(O)cc1	ALR H2O2 inh 87
COc1ccc(CCNC(=O)CSc2nn3c(=O)c(C)nnc3s2)cc1OC	none
O=C1OCCC1(c1ccccc1)c1ccccc1	none (no result: ALR H2O2 inh, T cell HTS)
COc1ccc(/C=N/NC(=O)c2cccc(OC(F)(F)C(F)F)c2)c(OC)c1OC	none
CCOC(=O)c1ccc(S(=O)(=O)N2CCC(C(=O)NCC3CCCCC3)CC2)cc1	none
COc1ccc(/C(C)=N/NC(=O)CNC(=O)c2ccco2)c(OC)c1	none
CCOC(=O)C1(C)CCCCN1C(=O)c1cccs1 (stereo not given)	none (no result: ALR H2O2 inh, T cell HTS)
Cc1nnc(Nc2ccc(C(=O)O)cc2)[nH]c1=O	none
CSc1cccc(NC(=O)c2ccc(NC3=NC4CS(=O)(=O)CC4S3)cc2)c1 (stereo not given)	ALR H2O2 inh 99
C(=N\Nc1ccccc1)/c1ccc(N2CCOCC2)cc1	none
Cn1nnc(NC(=S)NC(=O)Cc2ccccc2)n1	none
Cc1ccc(NC(=S)NNC(=O)c2c(Cl)c(C)nn2C)cc1	ALR H2O2 inh 86.7
Cc1ccc(N(Cc2ccccc2)C(=O)Cc2ccc(S(=O)(=O)N3CCOCC3)s2)cc1	none (no result: ALR H2O2 inh, T cell HTS)
O=C(CSc1nc2ccccc2s1)CSc1nc2ccccc2s1	none
COc1cccc(C(=O)/C=C/c2ccc(OCC#N)c(OC)c2)c1	none (no result: ALR H2O2 inh)
CN(/N=C/c1ccc(-c2ccc([N+](=O)[O-])cc2)o1)c1ccccc1	none
CCN(c1ccccc1)S(=O)(=O)c1cccc(C(=O)NCc2ccncc2)c1	none
